Source: PubChem
PMI activator – activators of human PMI, primary screen, biochemical, fluorescence intensity, near-Km mannose 6-phosphate; hit rate 0.005% among 190,000; activation factor at 20 µM; Mannose-6-phosphate isomerase (Homo sapiens), P34949; purified human PMI, coupled resazurin fluorescence, 20 min; stronger effect = higher value; 1 = vehicle control, 0 substrate-free wells;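 active means activation factor of 2 or more at 20 µM, relative to plate controls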
Target sequence (P34949 whole entry, looked up): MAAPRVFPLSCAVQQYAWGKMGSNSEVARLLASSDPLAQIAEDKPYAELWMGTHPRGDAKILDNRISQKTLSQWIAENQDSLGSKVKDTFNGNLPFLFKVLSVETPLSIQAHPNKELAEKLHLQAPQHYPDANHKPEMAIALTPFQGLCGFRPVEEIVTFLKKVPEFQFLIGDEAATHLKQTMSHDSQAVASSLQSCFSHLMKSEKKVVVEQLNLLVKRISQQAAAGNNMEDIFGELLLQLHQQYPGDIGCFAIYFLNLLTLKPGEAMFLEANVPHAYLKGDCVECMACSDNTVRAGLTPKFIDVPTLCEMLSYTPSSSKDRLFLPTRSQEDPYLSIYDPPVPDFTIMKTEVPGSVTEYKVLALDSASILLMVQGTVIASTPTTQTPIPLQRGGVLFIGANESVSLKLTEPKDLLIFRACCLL
Redox H2O2 prof – compounds producing H2O2 with reducing agent – biochemical, NIH compound library profiling, artefact control for MLSCN library redox annotation, primary screen. activation, % at 10 µM. DTT-dependent redox cycling H2O2, phenol red/HRP absorbance; 100% = 100 µM peroxide control, 0% = buffer. hit rate 0.03% among 200,000;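 active means activation of at least 50% relative to the plate's high and low controls in the primary single-dose screen; inactive means activation below 50%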;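 further: compound incubated with DTT at 0.8 mM final as the reducing agent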
Diaph inh CS – diaphorase inhibitors and chemical oxidizers, primary screen, counter-screen for diaphorase-coupled primary assays, biochemical, uHTS, resorufin fluorescence | diaphorase resazurin-to-resorufin fluorescence, NADH, 16 min; bacterial (C. kluyveri) enzyme, not human | inhibition, % at 20 µM | hit rate 0.69% among 190,000;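 active means primary screen inhibition at 20 µM above a set limit, cut at about 50% in these data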
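Test system: bacterial diaphorase enzyme (C. kluyveri); Quantity: 0.14 U/mL diaphorase, enzyme working solution; Times: reaction incubation of 16 min at room temperature; Measured by: fluorescence of resorufin formed from resazurin, Ex 544/Em 590 nm; Benchmarks: positive control minus NADH, DMSO neutral control.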
Diaphorase act – compounds boosting diaphorase resazurin reduction – biochemical, uHTS, resorufin fluorescence, counter-screen for diaphorase-coupled primary assays, primary screen; Diaphorase/resazurin coupled assay, 16 min; stronger effect = higher value; 1 = vehicle wells, 0 = NADH-free wells; activation factor at 20 µM; hit rate 0.005% among 190,000; AID 1229, 2008;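 active means diaphorase activity raised at least twofold by the compound at 20 µM; inactive means activation factor below 2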
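Material: Purified diaphorase enzyme from Clostridium kluyveri | Buffer or medium: 50 mM HEPES pH 7.4 with 4.542 mM MgCl2, 0.005% Tween 20 | Times: 16 min enzyme reaction, ambient temperature | Signal: Red resorufin fluorescence at 544/590 nm excitation/emission | Measure: Increased resorufin signal from activators or reducing compounds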
G6PDH counter – L. mesenteroides G6PDH inhibitors, counter-screen for G6PDH-coupled screening assays, biochemical, Leuconostoc mesenteroides enzyme; hit rate 0.12% among 200,000; glucose-6-phosphate dehydrogenase [Leuconostoc mesenteroides]; Purified L. mesenteroides G6PDH, diaphorase/resazurin coupled fluorescence, 45 min; AID 1020, 2008; inhibition, % at 5 µM; in the data active means inhibition above about 50%
PMI act satM6P – human PMI activators, high substrate, primary screen, biochemical, fluorescence intensity, near-saturating mannose 6-phosphate; Mannose-6-phosphate isomerase (Homo sapiens), P34949; hit rate 0.34% among 190,000; coupled PMI enzyme assay, resazurin fluorescence, 20 min; stronger effect = higher value; 1 = untreated enzyme, 0 = substrate-free blank; activation factor at 20 µM;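 active means activation factor of 2 or more at 20 µM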
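Technique: Diaphorase-driven resazurin-to-resorufin fluorescence, excitation 544, emission 590 nm | Assay system: Human PMI in coupled enzyme assay | Times: Enzyme reaction with compound 20 min at room temperature | Medium: HEPES-buffered pH 7.4 with magnesium and detergent | Reagent: Mannose-6-phosphate 1.0 mM (near-saturating) plus 0.22 mM NADP+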
Numbers stand for hits. A selection: hits, their analogues and other compounds. The true share with any hit is near 1.1%.

What do the screens show for `Cn1c(=O)c(C(=S)NC(=O)C2CC2)c(N)n(Cc2ccccc2)c1=O`?
PMI activator: inactive; Redox H2O2 prof: inactive; Diaph inh CS: 66; Diaphorase act: inactive; G6PDH counter: inactive; PMI act satM6P: inactive

Results for CCOc1ccc(NC(=O)C(C)Oc2ccccc2C(=O)Nc2cccc(Cl)c2Cl)cc1 (configuration not stated) ?
PMI activator: inactive; Redox H2O2 prof: inactive; Diaph inh CS: inactive; Diaphorase act: inactive; G6PDH counter: inactive; PMI act satM6P: inactive

What do the screens show for `CCc1n[nH]c(=S)n1/N=C/c1cc(OC)cc([N+](=O)[O-])c1O`?
PMI activator: inactive; Redox H2O2 prof: inactive; Diaph inh CS: inactive; Diaphorase act: inactive; G6PDH counter: inactive; PMI act satM6P: inactive

Results for CCCCn1c(N)nc2ccccc21 ?
PMI activator: inactive; Redox H2O2 prof: inactive; Diaph inh CS: inactive; Diaphorase act: inactive; G6PDH counter: inactive; PMI act satM6P: inactive

Results for CC(C)n1c2ccccc2c2nnc(SCC(=O)OCN3C(=O)c4ccccc4C3=O)nc21 ?
PMI activator: inactive; Redox H2O2 prof: inactive; Diaph inh CS: 57; Diaphorase act: inactive; G6PDH counter: inactive; PMI act satM6P: inactive

What do the screens show for `COc1cc(/C=C(\C#N)c2nc3ccc(C)cc3[nH]2)c([N+](=O)[O-])cc1OC`?
PMI activator: inactive; Redox H2O2 prof: inactive; Diaph inh CS: inactive; Diaphorase act: inactive; G6PDH counter: inactive; PMI act satM6P: inactive

What do the screens show for `COc1cc(/C=C(\C#N)c2nc3ccc(C)cc3[nH]2)cc([N+](=O)[O-])c1O`?
PMI activator: inactive; Redox H2O2 prof: inactive; Diaph inh CS: 98; Diaphorase act: inactive; G6PDH counter: inactive; PMI act satM6P: inactive

What do the screens show for `CC(=O)C1=C(c2ccccc2)N(C(C)=O)n2c(C)nnc2S1`?
PMI activator: inactive; Redox H2O2 prof: inactive; Diaph inh CS: inactive; Diaphorase act: inactive; G6PDH counter: inactive; PMI act satM6P: inactive

How did CC1=C(C(=O)OCc2ccc3c(c2)OCO3)C(c2ccc(O)c([N+](=O)[O-])c2)NC(=O)N1 (configuration not stated) do in these assays?
PMI activator: inactive; Redox H2O2 prof: inactive; Diaph inh CS: 52; Diaphorase act: inactive; G6PDH counter: inactive; PMI act satM6P: inactive

Results for S=c1[nH]cnc2scc(-c3ccccc3)c12 ?
PMI activator: inactive; Redox H2O2 prof: inactive; Diaph inh CS: 64; Diaphorase act: inactive; G6PDH counter: inactive; PMI act satM6P: inactive

Results for Cc1ccc(C)n1-c1nccc(-c2ccco2)n1 ?
PMI activator: inactive; Redox H2O2 prof: inactive; Diaph inh CS: inactive; Diaphorase act: inactive; G6PDH counter: inactive; PMI act satM6P: inactive

What do the screens show for `CCCOC(=O)C1=C(C)N(C)C(=O)NC1c1cc2c(cc1[N+](=O)[O-])OCO2` (configuration not stated)?
PMI activator: inactive; Redox H2O2 prof: inactive; Diaph inh CS: inactive; Diaphorase act: inactive; G6PDH counter: inactive; PMI act satM6P: inactive

How did S=c1nc(-c2ccccc2)oc2c1CCCC2 do in these assays?
PMI activator: inactive; Redox H2O2 prof: inactive; Diaph inh CS: 65; Diaphorase act: inactive; G6PDH counter: inactive; PMI act satM6P: inactive

What do the screens show for `Cc1c2ccccc2nc2c(F)c(NCCO)c(F)c(F)c12`?
PMI activator: inactive; Redox H2O2 prof: inactive; Diaph inh CS: 53; Diaphorase act: inactive; G6PDH counter: inactive; PMI act satM6P: inactive

What do the screens show for `COc1ccc(-c2c3c([nH]c(=S)c2C#N)CCC3)cc1`?
PMI activator: inactive; Redox H2O2 prof: inactive; Diaph inh CS: inactive; Diaphorase act: inactive; G6PDH counter: inactive; PMI act satM6P: 2.1
